MrgX1 antag – antagonists of human MrgX1 receptor, primary screen, HEK293 cells, Fluo-4 calcium flux; B-score at 10 µM; Mas-related G-protein coupled receptor member X1 (Homo sapiens), Q96LB2; 310,000 compounds, 1.3% hits; BAM8-22 antagonism; hits give low values;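 active = calcium-response B-score plate-corrected more than 3 library SD below zero, starting fluorescence within 5 deviations, no agonist response on first addition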;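 note: peak minus trough fluorescence over baseline after final BAM8-22 challenge near maximal dose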
PHOSPHO1 block – PubChem AID 1565; Phosphoethanolamine/phosphocholine phosphatase (Homo sapiens), Q8TCT1; recombinant PHOSPHO1, absorbance phosphatase assay; inhibition, % at 13.3 µM; 290,000 compounds, 1.1% hits; in the data active = inhibition above about 60%
Target sequence (Q8TCT1 whole entry, looked up): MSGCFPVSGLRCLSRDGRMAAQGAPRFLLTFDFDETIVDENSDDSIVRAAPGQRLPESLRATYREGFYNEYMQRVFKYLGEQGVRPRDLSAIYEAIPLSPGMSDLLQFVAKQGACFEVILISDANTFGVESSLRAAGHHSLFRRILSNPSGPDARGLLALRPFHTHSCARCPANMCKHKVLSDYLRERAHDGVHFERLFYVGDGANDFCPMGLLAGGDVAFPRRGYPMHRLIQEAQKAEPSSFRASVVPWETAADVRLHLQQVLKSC
MrgX1 allo act – positive allosteric modulators of MrgX1, primary screen, HEK293 cells, Fluo-4 calcium flux; 310,000 compounds, 0.63% hits; B-score at 10 µM; Mas-related G-protein coupled receptor member X1 (Homo sapiens), Q96LB2; FDSS; hits give high values;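 active = plate-corrected calcium response at least 3 library SD above typical, normal starting fluorescence, not activating the receptor alone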;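 note: compound read alongside a low EC10 to EC30 dose of BAM8-22 agonist; peak minus trough fluorescence over baseline measured at the second addition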
RGS4 block – RGS4 inhibitors, primary screen, cell-based, HEK293 M3R inducible RGS4, calcium flux. 310,000 compounds, 0.45% hits. Fluo-4 calcium flux; hits give high values; triggered by carbachol at its EC20. AID 463165, 2010. B-score at 10 µM;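 active = B-score, a plate-corrected calcium signal, over three deviations above library mean, with baseline fluorescence within five deviations of library mean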;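 note: RGS4 expression induced by doxycycline in cells with stable M3 receptor; B-score is computed from the integrated fluorescence ratio over baseline after carbachol; higher B-score means a larger calcium signal and so more RGS4 inhibition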
Target sequence (P49798 whole entry, looked up): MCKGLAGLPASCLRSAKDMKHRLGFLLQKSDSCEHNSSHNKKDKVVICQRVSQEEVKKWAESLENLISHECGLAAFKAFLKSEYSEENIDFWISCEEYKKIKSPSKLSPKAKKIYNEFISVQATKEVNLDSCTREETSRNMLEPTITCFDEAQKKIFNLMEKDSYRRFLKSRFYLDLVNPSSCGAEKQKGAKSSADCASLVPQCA
RGS4 act – RGS4 potentiators or activators, primary screen, cell-based, HEK293 M3R inducible RGS4, calcium flux. carbachol calcium flux Fluo4; hits give low values. B-score at 10 µM. 310,000 compounds, 0.92% hits;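 active = B-score of the integrated calcium signal more than 4 SD below the library mean, with starting fluorescence not abnormally high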;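 note: negative B-score means reduced calcium response which marks RGS4 activation or potentiation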
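Also added: carbachol at ECmax as muscarinic agonist stimulus; Assay system: HEK293 cells with stable M3R and inducible RGS4; Timing: overnight RGS4 induction, 30 min dye load 37 °C, 20 min compound RT; Measured by: Fluo4-AM (2 µM) calcium-flux fluorescence, kinetic read.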
MrgX1 agonist – agonists of human MrgX1 receptor, primary screen, HEK293 cells, Fluo-4 calcium flux | Mas-related G-protein coupled receptor member X1 (Homo sapiens), Q96LB2 | AID 588627, 2011 | B-score at 10 µM | Fluo-4 calcium fluorescence, agonist mode; hits give high values | 310,000 compounds, 0.44% hits;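 active = calcium response B-score plate-corrected fluorescence ratio at least 3 library SD, with starting fluorescence B-score inside 5 SD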
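Material – MrgX1-expressing HEK293 cells · Input – 15,000 cells seeded per well · Dosing – compound as first of three additions · Times – overnight seeding, then 1 h dark dye loading · Measured by – kinetic Fluo-4 NW fluorescence of intracellular calcium · Read-out – B-scored fluorescence response ratio · Benchmarks – positive and negative control wells on each plate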
A number is an active result; i = inactive; nt = no result shown. Shown are actives, neighbours in structure and some others; about 4.5% of the full set was active somewhere.

SMILES	MrgX1 antag	PHOSPHO1 block	MrgX1 allo act	RGS4 block	RGS4 act	MrgX1 agonist
CCn1c(SCC(=O)c2ccc3ccccc3c2)nnc1-c1ccco1	i	73.3	i	i	i	i
CC(/C=N/n1c(-c2ccco2)n[nH]c1=S)=C\c1ccco1	-5.9	i	i	i	i	i
CSc1ncccc1C(=O)OCc1ccc([N+](=O)[O-])cc1	i	i	i	i	i	i
CCOC1=NS(=O)(=O)c2ccccc21	i	i	i	i	i	i
Cc1ccc(NC(=O)/C(C#N)=C/c2ccc(C)s2)c(C)c1	-4.7	i	i	i	i	i
Cc1oc2c(cc(NS(=O)(=O)c3ccc4c5c(cccc35)C(=O)N4)c3ccccc32)c1C(=O)OC(C)C	i	i	i	i	i	i
C=CCCC(=O)Nc1nc(C)c(-c2csc(Nc3cccc(OC)c3)n2)s1	i	104	i	i	i	i
Cc1ccc(C(=O)NCc2ccc3c(c2)OCO3)o1	i	i	i	i	i	i
Cc1ccc(Nc2ccc(NCc3ccccc3)nn2)cc1C	i	i	i	i	i	i
COc1ccc(C(CC(=O)c2ccc(C)cc2)Nc2ccc([N+](=O)[O-])cc2)cc1 (stereo not drawn)	i	i	i	i	i	i
COc1cccc(OC)c1C(=O)Nc1ccc(S(=O)(=O)Nc2ncccn2)cc1	i	i	i	i	i	i
Cc1ccc2nc(Br)c3c(c2c1)OC(CBr)C3 (stereo not drawn)	i	i	i	i	i	i
Cc1c(C(=O)OC(C)C(C)C[N+](C)(C)C)oc2ccccc12 (stereo not drawn)	i	87	i	i	-8.4	i
COc1ccc(N2CCC(CNS(=O)(=O)c3cccc(C(F)(F)F)c3)C2)cc1 (stereo not drawn)	i	79	i	i	i	i
Clc1ccccc1/C=N/c1cc(-c2ccccc2)nn1-c1ccccc1	-4.92	i	i	i	i	i
O=C1CC(c2ccc(F)cc2)C(n2cncn2)C(O)=C1C1NCCc2ccccc21 (stereo not drawn)	i	i	i	i	i	i
Cc1nn(-c2ccccc2)c(Cl)c1/C=N/NC(=O)CNC(=O)c1ccccc1Cl	i	i	i	i	i	i
Cc1ccc(CSc2nnc(CNc3ccc(F)cc3)o2)cc1	i	i	i	i	i	i
COC(=O)/C(=C1/Oc2ccc(C)cc2S1)C(F)(F)F	i	i	i	i	i	i
COc1ccc(S(=O)(=O)N2CCCOC2CNC(=O)C(=O)NCCCn2ccnc2)cc1 (stereo not drawn)	i	61	i	i	i	i
CCOc1cc(-c2nnc(NC(=O)c3ccco3)o2)cc(OCC)c1OCC	-4.87	nt	i	i	i	i
CCOc1ccc(CCNC(=O)c2cc([N+](=O)[O-])ccc2N2CCOCC2)cc1OCC	i	62.8	i	i	i	i
COc1cc(/C=C2/C(=O)NN(c3ccc(C)c(Cl)c3)C2=O)cc([N+](=O)[O-])c1O	i	i	i	i	i	i
COc1cc(/C=C/c2[nH]c(=O)[nH]c(=O)c2[N+](=O)[O-])ccc1OCCC(C)C	i	i	i	i	i	i
COc1ccc(/C=c2\s/c(=C/C(=O)c3ccc(C)cc3)[nH]c2=O)cc1OC	i	i	i	i	i	28.6
SMILES	MrgX1 antag	PHOSPHO1 block	MrgX1 allo act	RGS4 block	RGS4 act	MrgX1 agonist
CS(=O)(=O)N1CCC(C(=O)Nc2cc(Cl)c(Cl)cc2Cl)CC1	i	i	i	i	i	i
Cc1ccc(N(CC(=O)NCc2ccc(F)cc2)S(=O)(=O)c2c(C)nn(C)c2C)cc1	i	61.6	i	i	i	i
COCCn1c(SC(C(=O)Nc2cc(C)ccc2OC)c2ccccc2)nnc1-c1ccc(Cl)cc1 (stereo not drawn)	i	62.7	i	i	i	i
CCOc1ccc(CNC(=O)CCCOc2cc(=O)n(C)c3ccccc23)cc1	i	i	i	i	i	i
COC(Cc1n[nH]c(=S)n1-c1ccccc1)OC	i	79	i	i	i	i
CCOC(=O)C1=C(C)N=c2s/c(=C/c3cccc([N+](=O)[O-])c3O)c(=O)n2C1c1ccc(OC)cc1OC (stereo not drawn)	i	i	i	i	-8.37	i
